Mcl-1 Bim block: human Bim-Mcl-1 interaction inhibition. inhibition, % at 10 µM. 0.1% of 190,000 active. Q07820. Bead-based flow cytometry, Bim peptide-Mcl-1 binding. AID 1009; in the data active = inhibition above about 40%
RBBP9 inh: human RBBP9 hydrolase inhibition | O75884 | recombinant RBBP9, FP-Rh probe fluorescence polarization | inhibition, % at 7.94 µM | 0.2% of 220,000 active | AID 1515;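 active = inhibition above the campaign mean of all tested compounds plus 3 SD, cut at about 14% in these data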
Target sequence (O75884 whole entry, looked up): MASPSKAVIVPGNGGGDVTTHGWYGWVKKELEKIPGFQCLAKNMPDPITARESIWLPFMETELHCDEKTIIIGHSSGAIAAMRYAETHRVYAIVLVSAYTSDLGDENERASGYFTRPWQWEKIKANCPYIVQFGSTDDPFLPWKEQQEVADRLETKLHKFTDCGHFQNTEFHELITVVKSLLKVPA
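System: RBBP9 protein / Buffer or medium: Tris/NaCl buffer pH 8.0 with 0.1% Pluronic / Probe or stimulus: Serine-hydrolase probe FP-Rh, 375 nM pre-mixing / Dosing: 7.94 µM single dose, 0.794% DMSO / Times: enzyme-compound preincubation 30 min, then probe labeling 45 min, 25 °C / Technique: fluorescence polarization (mP), excitation 525 nm, emission 598 nm / Replication: singlicate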
EBV gp42 inh: EBV gp42 inhibition | Q1HVG2 | Fluorescence polarization binding assay, mP read-out | inhibition, % (tested at 21.74 µM) | 0.42% of 220,000 active | AID 1085; in the data active = inhibition above about 50%
Target sequence (Q1HVG2 whole entry, looked up): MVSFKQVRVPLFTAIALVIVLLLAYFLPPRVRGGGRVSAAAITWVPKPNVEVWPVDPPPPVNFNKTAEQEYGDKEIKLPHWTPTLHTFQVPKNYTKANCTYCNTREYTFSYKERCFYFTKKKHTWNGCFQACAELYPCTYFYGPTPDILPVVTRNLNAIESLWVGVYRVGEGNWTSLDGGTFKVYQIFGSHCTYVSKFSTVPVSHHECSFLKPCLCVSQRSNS
Mcl1-Bid inh: Mcl-1/Bid interaction inhibition. 0.97% of 220,000 active. inhibition, % at 21.7 µM. Q07820. TR-FRET Mcl-1/Bid-Dy647 peptide binding, 1536-well. AID 1021;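 active = compounds that cut the binding signal by more than half at the single screening dose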;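 note: His-tagged Mcl-1 with europium anti-His antibody binding Bid BH3 peptide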
MCL1 BIM primary: MCL1-BIM-BH3 interaction inhibition (human); Q07820; GST-MCL1 / FITC-Bim-BH3 fluorescence polarization; inhibition, % at 10.9 µM; 0.68% of 320,000 active; AID 2057;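 active = inhibition above the mean inhibition of all tested compounds plus 3 SD, set per campaign, cut at about 40% in these data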;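 note: higher means more loss of mP so more displacement of Bim peptide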
Mcl1-Noxa inh: disrupts binding of human Mcl-1 to Noxa peptide; inhibition, % at 21.7 µM; 1.5% of 220,000 active; TR-FRET Mcl-1/Noxa peptide binding, 2 h;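 active = compounds that cut the protein-peptide binding signal by more than 50% relative to plate controls in a single-dose test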;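 note: His-tagged Mcl-1 with rhodamine Noxa BH3 peptide and terbium anti-His antibody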
Numbers stand for hits; 0 = inactive; - = not tested or not shown. Compounds with a hit are over-represented: about 2.2% of the library has one in this group of screens.

SMILES	Mcl-1 Bim block	RBBP9 inh	EBV gp42 inh	Mcl1-Bid inh	MCL1 BIM primary	Mcl1-Noxa inh
Cc1nc(N)nc(N)c1CCCc1ccc(Cl)c(Cl)c1	-	-	-	-	0	-
O=C(O)c1ccc(Nc2nc(-c3cc4ccccc4oc3=O)cs2)cc1O	0	0	0	0	-	97
CC(=O)Nc1ccc(S(=O)(=O)NCc2ccccn2)cc1	0	0	0	91	0	0
COc1ccc(-c2cc(C(=O)Nc3ccc(O)cc3)c3ccccc3n2)cc1OC	-	0	0	54.3	0	0
O=C1c2ccc([N+](=O)[O-])cc2NC(c2ccco2)N1/N=C/c1ccco1 (configuration not stated)	-	0	0	0	0	84.3
COc1ccc2c(O)c(-c3c(C)cc(C)cc3C)c(=O)[nH]c2c1	-	-	-	-	0	-
COc1ccc(-c2nnc3n2CCCCC3)cc1OC	-	-	-	-	0	-
CCOC(=O)CC1=CSC2=NS(=O)(=O)CCN12	0	0	0	0	0	74.4
Cc1ccc(/C=C2/SC(=S)N(c3ccc(S(=O)(=O)Nc4nccs4)cc3)C2=O)cc1	-	0	0	0	0	56.3
Cc1c(C(=O)OCC2CCCO2)[nH]c2c1C(=O)CC(c1ccco1)C2 (configuration not stated)	0	0	0	0	0	70
COC(=O)N/N=C/c1ccc([N+](=O)[O-])s1	0	0	0	0	0	0
CCC1CSC(Nc2ccc(C(=O)/C=C/c3ccc(Oc4ccccc4)cc3)cc2)=N1 (configuration not stated)	0	0	0	0	0	0
COc1ccc2oc(C(=O)NCCN3CCOCC3)c(C)c2c1OC	-	-	-	-	0	-
CC(C)(C)c1ccc(C(=O)NCC(=O)OCC(=O)N2CCCC2)cc1	-	-	-	-	0	-
CC1CCc2c(nc3sc4c(c3c2N)CCCC4)C1 (configuration not stated)	0	0	0	0	0	54
CC1(C)CC(=O)C2=C(C1)Nc1[nH]c(=S)[nH]c(=O)c1C2c1ccccc1 (configuration not stated)	0	0	0	0	0	0
Cc1ccc2[nH]c(C(=O)N3CCN(C(c4ccccc4)c4ccccc4)CC3)cc2c1	-	-	-	-	0	-
OC[C@H]1O[C@@H](O[C@@H]2[C@@H](CO)O[C@@](O)(CO)[C@H]2O)[C@H](O)[C@@H](O)[C@H]1O	-	-	-	-	0	-
COc1ccc2cc(C3CC(c4cccs4)=NN3C(C)=O)c(Cl)nc2c1 (configuration not stated)	-	0	0	53.8	0	0
Cc1ccc(/C=N/OC(=O)c2c(C)noc2-c2snnc2C)cc1	-	0	0	63	0	0
CCCCn1c(-c2ccc(Cl)cc2)nc2c(=O)n(C)c(=O)[nH]c21	0	0	0	0	-	76.0
COCCn1cnnc1SCC(=O)Nc1cccc(S(=O)(=O)N2CCCCCC2)c1	0	0	0	54	0	0
N#Cc1cc(N)ccc1Sc1ccc(Cl)cc1	0	0	0	0	0	0
CCc1ccc2[nH]c(=O)c(C(c3nnnn3CC3CCCO3)N3CCN4CCCC4C3)cc2c1 (configuration not stated)	0	0	0	95	0	0
O=c1c(O)c(-c2ccc(O)cc2O)oc2cc(O)cc(O)c12	0	0	0	0	-	103
SMILES	Mcl-1 Bim block	RBBP9 inh	EBV gp42 inh	Mcl1-Bid inh	MCL1 BIM primary	Mcl1-Noxa inh
Cc1cnc(NC(=O)/C=C/c2ccc(Br)o2)s1	-	0	0	0	0	0
CSc1sc(C(=O)NN)c2c1C1(CCC2)SCCS1	-	0	0	0	0	0
COc1ccc2c(c1)c1ncn(CCN3CCCC3)c(=O)c1n2C	0	0	0	0	0	0
Cc1cc(C)n2nc(-c3ccccc3)c(-c3ccccc3)c2n1	-	-	-	-	0	-
CCC(C)NC(=O)c1ccc(NC(=O)C2=C(C)OCCS2)cc1 (configuration not stated)	-	-	-	-	0	-
CCCCn1c(NCc2ccc(N(C)C)cc2)nc2ccccc21	-	0	0	0	0	89.4
CSc1nc(SCCO)c2sc3nc(-c4ccco4)c4c(c3c2n1)CC(C)(C)OC4	0	0	0	85	-	99
N#C/C(=C/c1ccc(-c2ccccc2[N+](=O)[O-])o1)C(N)=O	0	0	0	0	0	0
COc1cccc2cc(-c3nc(-c4cccs4)cs3)c(=O)oc12	0	0	0	0	0	0
O=C(c1cccc(C(F)(F)F)c1)C1CCCN(C(=O)CN2CCOC2=O)C1 (configuration not stated)	-	-	-	-	0	-
COc1ccc(C(C)=O)cc1COC(=O)c1ccc(OCc2c(C)noc2C)cc1	0	0	0	52.2	0	0
Cc1cc(N2CCOCC2)n2cc(-c3ccccc3)nc2n1	0	0	0	0	0	0
Cc1ccc2[nH]c(O)c(N=NC(=O)c3ccc(NS(=O)(=O)c4cccs4)cc3)c2c1	-	0	58.4	0	0	70.7
O=c1cc(CN2CCN(c3ccc(O)cc3)CC2)nc2scc(-c3ccccc3)n12	0	0	0	0	0	67
Clc1c2c(nc3ccccc13)CCC2	-	-	-	-	0	-
Cc1ccc(S(=O)(=O)NC2(C(F)(F)F)C(=O)Nc3c2c(=O)n(C)c(=O)n3C)cc1 (configuration not stated)	0	0	0	0	0	0
COc1ccc(CCNc2nc(-c3sc(C)nc3C)cs2)cc1OC	0	0	0	73	0	60
CCOC(=O)[C@@H]1[C@H]2COc3ccccc3[C@@H]2N2C(=O)N(c3cccc(C)c3)C(=O)[C@]12C	-	-	-	-	0	-
COc1ccc(C2(NC(C)=O)CCN(C(=O)c3ccco3)CC2)cc1	40	0	0	0	0	0
O=C(Nc1cc2c(oc1=O)CCCC2=O)c1ccc(Cl)cc1	0	0	0	0	0	57
COc1cc2[nH]c(=S)n(C3CC3)c(=O)c2cc1OC	0	0	0	0	0	0
O=C1/C(=C/c2ccncc2)SC(=S)N1Cc1ccccc1	-	0	0	0	0	0
CCCCC1=CC2=C(c3ccco3)C(=O)C(C)(OC(=O)c3ccc(OC)cc3)C(=O)C2=CN1C1CC1 (configuration not stated)	-	-	0	0	40	0
COc1cc(OC)c(NC(=O)c2ccccc2F)cc1Cl	0	0	0	0	0	0
C#Cc1ccc([C@@H]2C=C(C(=O)N3CCN(Cc4ccc5c(c4)OCO5)CC3)O[C@H](OCCCCO)C2)cc1	0	0	0	84	0	0
CSc1nc(N2CCN(Cc3ccc4c(c3)OCO4)CC2)c2ccccc2n1	-	-	-	-	0	-
CCOC(=O)COc1ccc2c(=O)c(-c3ccccc3OC)coc2c1	0	0	0	0	0	0
CCN(CC)CCCC(C)Nc1c2ccc(Cl)cc2nc2ccc(OC)cc12 (configuration not stated)	0	0	117.6	0	-	0

Screening results: PubChem, several laboratories
